Source: ChEMBL document CHEMBL4808178 (J Med Chem, 2021)
Active and inactive are the calls of the source. No cut-off for these calls is given here.

Legend:
PC-3 = assay: Cytotoxicity against human PC3 cells assessed as reduction in cell viability incubated for 72 hrs by MTT assay; format: functional, cell-based; conditions: PC-3, 72 h
How it was run: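 About 5 × 10³ cells/well, seeded overnight at 37 °C, 5% CO₂, in DMEM or RPMI-1640 with 10% FBS and antibiotics. DMSO-dissolved compounds diluted in medium, exposure 72 h.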

HT-29 = assay: Cytotoxicity against human HT-29 cells assessed as reduction in cell viability incubated for 72 hrs by MTT assay; format: functional, cell-based; conditions: HT-29, 72 h
HCT-116 [1] = assay: Inhibition of cell stemness in human HCT116 cells assessed as inhibition of CD44+/CD133+ expression at 20 uM after 24 hrs by flow cytometry analysis; format: functional
How it was run: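 ALDH⁺ HCT-116 subpopulation sorted by flow cytometry; 2 × 10⁵ cells/well seeded overnight at 37 °C, 5% CO₂; treated 20 μM for 24 h (vehicle DMSO); stained with PE anti-CD133 and FITC anti-CD44 30 min; CD44⁺/CD133⁺ read by flow cytometry.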

HCT-116 [2] = assay: Inhibition of cell stemness in human HCT116 cells assessed as reduction in size of tumor spheres at 5 uM after 10 days by microscopic analysis; format: functional, cell-based; conditions: time 10.0 day
How it was run: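 Sorted ALDH⁺ HCT-116 cells, 800/well, in serum-free DMEM with B27 (1:50), EGF 20 ng/mL, β-FGF 10 ng/mL; co-incubated with compound (5 μM) or DMSO vehicle for 10 days; sphere number, diameter and morphology scored from microscopy images; mean ± SD, n = 3.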

[3] = biological target: Glycogen synthase kinase-3 beta (Homo sapiens) (UniProt P49841); assay: Inhibition of GSK3beta phosphorylation at serine 9 in human HCT-116 cells after 24 hrs by Western blot analysis; format: cell-based; conditions: dose 5-20 µM
Glycogen synthase kinase-3 beta (Homo sapiens), sequence (P49841 whole entry, looked up): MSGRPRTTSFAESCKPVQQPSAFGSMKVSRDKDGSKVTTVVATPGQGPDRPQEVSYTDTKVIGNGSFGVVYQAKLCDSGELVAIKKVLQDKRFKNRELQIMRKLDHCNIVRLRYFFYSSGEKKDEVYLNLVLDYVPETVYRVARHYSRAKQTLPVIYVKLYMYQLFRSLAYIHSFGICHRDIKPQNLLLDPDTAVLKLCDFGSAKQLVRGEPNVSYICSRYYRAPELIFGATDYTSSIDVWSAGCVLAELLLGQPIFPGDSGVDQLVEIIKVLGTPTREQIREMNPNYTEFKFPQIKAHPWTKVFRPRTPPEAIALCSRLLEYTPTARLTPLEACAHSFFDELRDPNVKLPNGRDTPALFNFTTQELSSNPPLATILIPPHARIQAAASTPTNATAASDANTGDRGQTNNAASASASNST
How it was run: (§1)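 HCT-116 cells at 2 × 10⁵ cells/mL in DMEM/10% FBS, grown 12 h at 37 °C, then treated 24 h (vehicle DMSO). Lysates quantified by BCA, run on 10% SDS-PAGE, PVDF transfer, blocked in 5% milk/TBST, primary antibodies 4 °C overnight, HRP secondary 2 h, chemiluminescent detection; normalized to β-actin, n = 3.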

HCT-116 [4] = assay: Effect on Wnt/beta-Catenin signaling in human HCT116 cells assessed as downregulation of beta-catenin protein level at 5 to 20 uM after 24 hrs by Western blotting analysis; format: functional, cell-based; conditions: dose 5-20 µM; how it was run: as §1
HCT-116 [5] = assay: Inhibition of cell invasion in human HCT-116 cells at 5 uM after 24 hrs by crystal violet staining based inverted microscopic analysis; format: functional
How it was run: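 Transwell chambers ([…]); 1 × 10⁵ HCT-116 cells in serum-free medium in upper compartment, DMEM + 10% FBS as chemoattractant below; treated 24 h (vehicle DMSO); non-invading cells swabbed off, lower-surface cells crystal violet stained 30 min, counted by inverted microscope; mean ± SD, n = 3.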

HCT-116 [6] = assay: Induction of apoptosis in human HCT116 cells assessed as viable cells at 5 uM after 24 hrs by annexin V-FITC/propidium iodide staining based flow cytometry (reference value: 88.3%); format: functional; conditions: read-out: Activity
HCT-116 [7] = assay: Induction of apoptosis in human HCT116 cells assessed as early apoptotic cells at 5 uM after 24 hrs by annexin V-FITC/propidium iodide staining based flow cytometry (reference value: 1%); format: functional
HCT-116 [8] = assay: Induction of apoptosis in human HCT116 cells assessed as early apoptotic cells at 10 uM after 24 hrs by annexin V-FITC/propidium iodide staining based flow cytometry (reference value: 1%); format: functional
HCT-116 [9] = assay: Induction of apoptosis in human HCT116 cells assessed as late apoptotic cells at 20 uM after 24 hrs by annexin V-FITC/propidium iodide staining based flow cytometry (reference value: 5.1%); format: functional
HCT-116 [10] = assay: Induction of apoptosis in human HCT116 cells assessed as necrotic cells at 20 uM after 24 hrs by annexin V-FITC/propidium iodide staining based flow cytometry (reference value: 5.6%); format: functional
HCT-116 [11] = assay: Induction of cell cycle arrest in human HCT116 cells assessed as accumulation at S phase at 20 uM after 24 hrs by propidium iodide-staining based flow cytometry (reference value: 36.43%); format: functional
HCT-116 [12] = assay: Induction of cell cycle arrest in human HCT116 cells assessed as accumulation at G2/M phase at 20 uM after 24 hrs by propidium iodide-staining based flow cytometry (reference value: 14.67%); format: functional
HCT-116 [13] = assay: Induction of apoptosis in human HCT116 cells assessed as increase in Cyt c protein expression at 20 uM incubated for 24 hrs by Western blot analysis; format: functional, cell-based; how it was run: as §1
HCT-116 [14] = assay: Induction of apoptosis in human HCT116 cells assessed as down regulation of total PARP at 20 uM incubated for 24 hrs by Western blot analysis; format: functional, cell-based; how it was run: as §1
HCT-116 [15] = assay: Induction of apoptosis in human HCT116 cells assessed as upregulation of cleaved PARP level at 20 uM incubated for 24 hrs by Western blot analysis; format: functional, cell-based; how it was run: as §1
[16] = Tmax in Sprague-Dawley rat at 25 mg/kg, po measured up to 48 hrs by LC-MS/MS analysis; format: ADME, organism-based; conditions: in vivo
How it was run: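 Overnight-fasted male SD rats (250−270 g, n = 3/group), single oral 25 mg/kg in 5% CMC-Na (reference sodium salt in phosphate buffer); plasma at 0.25–48 h (12 timepoints), stored −40 °C; LC−MS/MS with internal-standard calibration 3–3000 ng/mL; parameters fitted by model.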

[17] = Cmax in Sprague-Dawley rat at 25 mg/kg, po measured up to 48 hrs by LC-MS/MS analysis; format: ADME, organism-based; set-up: route oral, dose 25 mg/kg, time <=48; conditions: in vivo
How it was run: (§2)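 Overnight-fasted male SD rats (about 250−270 g), three per group, single oral 25 mg/kg; test compound suspended in 5% CMC-Na, control as sodium salt in phosphate buffer. Blood sampled 0.25–48 h, plasma by centrifugation, stored −40 °C, quantified by LC−MS/MS against plasma standard curve (3–3000 ng/mL) with internal standard; model-fitted PK parameters.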

[18] = AUC(0 to infinity) in Sprague-Dawley rat at 25 mg/kg, po measured up to 48 hrs by LC-MS/MS analysis; format: ADME, organism-based; set-up: route oral, dose 25 mg/kg, time <=48; conditions: in vivo; how it was run: as §2
HCT-116 [19] = assay: Antitumor activity against human HCT116 cells xenografted in BALB/c athymic nude mouse assessed as tumor growth inhibition at 90 mg/kg, po administered twice daily for 4 weeks and measured every 3 days; format: functional; conditions: HCT-116, po, 672 h, read-out: TGI
How it was run: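 Male BALB/c athymic nude mice, 5 weeks old, 16−18 g, given 0.2 mL of 5 × 10⁷ cells/mL HCT-116 in right armpit. At about 100 mm³, randomized to groups of five; intragastric dosing twice daily for 4 weeks. Tumor volume and body weight every 3 days; tumors weighed after sacrifice; organs HE-stained.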

[20] = Toxicity in BALB/c mouse xenografted with human HCT116 cells assessed as effect on heart tissue at 60 to 90 mg/kg, po administered twice daily for 4 weeks and measured every 3 days by HE staining based assay; format: organism-based, HCT-116; conditions: in vivo, 672 h, dose 60-90 mg/kg
How it was run: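 Male 5-week BALB/c nude mice (16−18 g), 0.2 mL of 5 × 10⁷ cells/mL HCT-116 injected into right armpit; at ~100 mm³ randomized, 5/group; intragastric 60 or 90 mg/kg twice daily for 4 weeks; tumor volume and body weight every 3 days; after sacrifice heart, liver, spleen, lung, kidney HE-stained.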

Q: Which IC50 (PC-3) does the source give for O=C(NCCO)c1ccc2c(c1)nc(Nc1cccc(Cl)c1)c1ccncc12 here?
A: Its IC50 is 4.53 µM.

Q: And the IC50 (HT-29)?
A: The IC50 was 5.18 µM.

Q: And the inhibition at 20 µM (HCT-116 [1])?
A: The inhibition at 20 µM was 84%.

Q: What about the inhibition (HCT-116 [2]) of the same compound?
A: Its inhibition is “Active”.

Q: And the inhibition [3]?
A: The inhibition was “Dose-Dependent Effect”.

Q: And the Activity (HCT-116 [4])?
A: Its Activity is “Active”.

Q: What about the Activity (HCT-116 [5]) of the same compound?
A: The Activity was “Active”.

Q: What about the viability at 5 µM (HCT-116 [6]) of the same compound?
A: The viability at 5 µM was 60.7%.

Q: What about the Activity (HCT-116 [7]) of the same compound?
A: Its Activity is 18%.

Q: What about the Activity (HCT-116 [8]) of the same compound?
A: The Activity was 12.6%.

Q: What about the Activity (HCT-116 [9]) of the same compound?
A: Its Activity is 32.9%.

Q: What about the Activity (HCT-116 [10]) of the same compound?
A: Its Activity is 8.7%.

Q: And the Activity (HCT-116 [11])?
A: Its Activity is 5.36%.

Q: And the Activity (HCT-116 [12])?
A: Its Activity is 22.72%.

Q: What about the Activity (HCT-116 [13]) of the same compound?
A: Its Activity is “Active”.

Q: What about the Activity (HCT-116 [14]) of the same compound?
A: The Activity was “Active”.

Q: And the Activity (HCT-116 [15])?
A: The Activity was “Active”.

Q: And the Tmax [16]?
A: The Tmax was 2.33 h.

Q: And the Cmax [17]?
A: The Cmax was 7020 ng/mL.

Q: What about the AUC(0-inf) [18] of the same compound?
A: Its AUC(0-inf) is 41500 ng·h/mL.

Q: What about the inhibition in vivo at 90 mg/kg (HCT-116 [19]) of the same compound?
A: The inhibition in vivo at 90 mg/kg was 69%.

Q: And the Activity [20]?
A: Its Activity is “Non-Toxic”.
